High-throughput results as filed in PubChem BioAssay.
The sample as a whole holds a higher share of hits than the screen did.
H69AR inhibit: growth inhibitors of human H69AR lung tumor cells. actives 6% (n = 85,000). viability, % at 10 µM. AID 598. H69AR lung tumor viability, ATP luminescence, 72 h; active compounds read low;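 active means viability at or below 40%; inactive means viability above 40%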;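 further: multidrug resistant small cell line overexpressing MRP-1 efflux transporter; 100% = mean luminescence of untreated control wells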
HCT116 PTEN-null: growth suppressors of cells with PTEN tumor suppressor deletion. viability, % at 10 µM. AID 827. actives 1.2% (n = 140,000). HCT116 PTEN-null viability, CellTiter-Glo, 60 h; active compounds read low;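 active means viability at or below a set limit, 4 SD under the median of all tested compounds, cut at about 3.7% in these data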;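 further: PTEN knockout HCT116 line with beta catenin targeted HCT116 as companion control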
Fibroblast inh: blocks proliferation of human lung fibroblasts | actives 1.1% (n = 85,000) | AID 719 | viability, % at 10 µM | LL 47 human lung fibroblast viability, ATP luminescence; active compounds read low;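 active means viability at or below 50% in the single dose screen; inactive means viability above 50%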;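 further: compound exposure lasted 72 h before the ATP readout; 100% = median luminescence of untreated cell-only wells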
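Benchmarks: Cell-only wells, no compound | Test system: LL 47 human lung fibroblasts, passage 12 or lower | Input: 1,150 cells/well | Measured by: CellTiter-Glo luminescence measuring cellular ATP | Medium: IMEM, 15% FBS supplement | Schedule: Overnight attachment after seeding, then 72 h compound exposure at 37 °C | Doses: Compound addition at 0.1% DMSO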
HUVEC inhibit: blocks proliferation of human endothelial cells; viability, % at 10 µM (by protocol); AID 648; actives 1.1% (n = 86,000); HUVEC proliferation, CellTiter-Glo luminescence, 72 h; active compounds read low;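 active means viability at or below 30%; inactive means viability above 30%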;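 further: 100% = median luminescence of DMSO-only cell control wells on each plate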
bCat KO growth: beta-catenin-lacking colon tumor cell growth suppression. AID 818. actives 1.5% (n = 140,000). viability, % at 10 µM. HCT116 beta-catenin knockout viability, CellTiter-Glo, 60 h; active compounds read low;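 active means viability at or under a set limit, the compound median less 4 SD, cut at about 6% in these data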;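 further: 0% = Hyamine 1622 control at 20 µM and 100% = untreated cell control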
Starred values were filed as active, the others as inactive; nt = no result given.

SMILES	H69AR inhibit	HCT116 PTEN-null	Fibroblast inh	HUVEC inhibit	bCat KO growth
O=C(/C(=C/c1ccc(Cl)cc1)c1nc2ccccc2[nH]1)c1cccs1	nt	1.9*	nt	nt	1.9*
CCOc1ccc(C(=O)NC(=S)NC2CCCC2)cc1[N+](=O)[O-]	nt	91	nt	nt	90
O=S(=O)(NCc1ccc2c(c1)OCO2)c1cccc(S(=O)(=O)N2CCOCC2)c1	93	88	103	108	99
Cc1ccc(N=c2ssnc2Cl)cc1	2.4*	88	97	101	97
c1ccc(-c2cc(-c3nc(-c4cccnc4)no3)c3ccccc3n2)cc1	12*	nt	107	83	nt
CCOC(=O)c1ccccc1NC(=O)CN1CCC(n2nnc3cc(F)ccc32)CC1	27*	nt	93	59	nt
CC1CCN(S(=O)(=O)c2cn(CC(=O)N3CC(C)CC(C)C3)c(=O)c3ccccc23)CC1 (stereo not given)	nt	93	nt	nt	99
CCN(CC)S(=O)(=O)c1cccc(NC(=O)Nc2cccc(C(F)(F)F)c2)c1	nt	3.2*	nt	nt	4.2*
C=CCCCCCCCCC(=O)NN	nt	91	nt	nt	83
CCOC(=O)c1cnc(-n2nc(C)cc2C)nc1NCCO	84	113	97	109	92
Cc1cc2nc(C)n(CCCNC(=O)Nc3ccc(C#N)cc3)c2cc1C	87	83	101	90	86
CN(C)C(=O)c1ccc(NC(=O)c2cccnc2)cc1	39*	108	93	104	100
N#CC(c1cccc(Cl)c1)c1ccc2c(C(F)(F)F)cc(C(F)(F)F)nc2n1 (stereo not given)	4.3*	1.0*	20*	14*	0.8*
CCOC(=O)c1cnc(SCC(=O)Nc2cc(C(F)(F)F)ccc2N2CCOCC2)nc1N	36*	76	65	47	76
CCC(NS(=O)(=O)c1ccc(C)cc1)C(=O)Nc1ccc(NC(C)=O)cc1 (stereo not given)	85	92	101	94	91
COc1ccc(NS(=O)(=O)c2ccc(NS(=O)(=O)c3ccc(C)cc3)cc2)nn1	85	85	103	103	95
Cc1cc(C)nc(/N=c2/ssnc2Cl)c1	20*	12	105	113	41
Clc1ccc(C(c2ccccc2)N2CCNCC2)cc1 (stereo not given)	37*	30	88	83	36
CC(=O)N(CCO)Cc1cc2cc(C)cc(C)c2[nH]c1=O	98	91	106	97	88
Cc1cnc(-c2nnc(N(C)C(=O)c3cnccn3)s2)cn1	98	nt	97	97	nt
COc1ccc(N2CCN(Cc3cc(=O)oc4cc(-c5ccccc5)c(O)cc34)CC2)cc1	3.1*	6	7.6*	32	14
CC1CCC2(CC1)NC(=O)c1ccccc1O2 (stereo not given)	94	101	100	92	97
O=C(Nc1nc(NC(=O)c2ccco2)n(-c2ccccc2)n1)c1ccccc1	1.4*	11	35*	93	7
Cc1cc(NC(=S)NC(=O)c2ccccc2)ccc1-c1cc2ccccc2oc1=O	nt	59	nt	nt	68
CCCn1c(=O)c2ccccc2n2c(Sc3nnnn3-c3ccccc3)nnc12	33*	48	97	94	53
SMILES	H69AR inhibit	HCT116 PTEN-null	Fibroblast inh	HUVEC inhibit	bCat KO growth
O=[N+]([O-])c1ccc(NC(=S)NCCc2ccc(Cl)cc2)cc1	nt	2.9*	nt	nt	3.5*
CN1CCN(c2ccc(Cl)cc2NC(=O)C2COc3ccccc3O2)CC1 (stereo not given)	30*	78	82	71	72
CCOC(=O)c1sc(/N=C/c2c(C)[nH]n(-c3ccccc3)c2=O)c(C#N)c1C	nt	100	nt	nt	90
C=CCn1c(SCC(N)=O)nnc1-c1ccccc1O	94	103	99	95	100
Cc1ccc(/C=c2\s/c(=C(/C#N)C(=O)N3CCCC3)n(Cc3ccco3)c2=O)s1	37*	48	97	59	54
COc1cccc(-c2nc(-c3ccc(NC(=O)c4cccnc4)cc3)no2)c1	26*	87	100	101	87
COC(=O)c1ccc(OCC(=O)c2ccccc2OC)cc1	95	83	98	96	90
CCOC(=O)N1CCN(C(=O)c2ccc3c(=O)n(CCC4=CCCCC4)c(=O)[nH]c3c2)CC1	39*	87	89	85	82
O=C(c1ccccc1)c1c[nH]cc1-c1ccccc1	92	87	96	94	97
Cn1c(=O)c2c(ncn2CC(O)CO)n(C)c1=O (stereo not given)	97	96	89	98	102
c1ccc2c(CCNc3ncnc4nc[nH]c34)c[nH]c2c1	20*	38	84	65	47
Cn1c(=O)c2c(nc(Oc3ccc4c(c3)OCO4)n2Cc2ccc(Br)cc2)n(C)c1=O	18*	nt	30*	22*	nt
